Laboratory results from ChEMBL document CHEMBL4725343, “Medicinal Chemistry Optimization of a Diaminopurine Chemotype: Toward a Lead for Trypanosoma brucei Inhibitors” (J Med Chem, 2020).

Key:
[1] = Distribution coefficient between octanol and aqueous buffer, logD of the compound in pH 7.4 buffer by UPLC-MS-based shake flask method; format: physicochemical; conditions: octanol/water
[2] = Tmax in NMRI mouse at 10 mg/kg, ip measured up to 6 hrs on day 1 by LC-MS/MS analysis; format: ADME, organism-based; conditions: in vivo
How it was run: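 Uninfected female NMRI mice given 10 mg/kg ip at 10 mL/kg in 1% DMSO/99% of 20% (w/v) SBEβ-CD in water, n=3. Tail-vein blood collected into K2EDTA at 0.0833–24 h and diluted 1:1 with water. Extracted with internal standard nifedipine and quantified by LC-MS/MS.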

[3] = Tmax in ABT-treated NMRI mouse infected with Trypanosoma brucei brucei STIB795 at 30 mg/kg, ip measured up to 6 hrs on day 1 by LC-MS/MS analysis; format: ADME, organism-based; conditions: in vivo, dose 30 mg/kg/day
How it was run: (§1)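 Female NMRI mice, infected with STIB795 or uninfected, pretreated with ABT 50 mg/kg po 1 h before 30 mg/kg ip. Vehicle 4% DMSO, 20% Captisol. Tail blood taken at 0.5, 2, 4 and 6 h on day 1 and diluted with water. Liquid–liquid extraction with nifedipine internal standard, then LC-MS/MS.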

[4] = AUC (0 to t) in NMRI mouse at 10 mg/kg, ip measured up to 6 hrs on day 1 by LC-MS/MS analysis; format: ADME, organism-based; parameters: route intraperitoneal, dose 10 mg/kg; conditions: in vivo
How it was run: (§2)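 Female NMRI mice, uninfected, single ip dose 10 mg/kg at 10 mL/kg in 1% DMSO/99% of 20% (w/v) SBEβ-CD (Captisol) in water. Tail-vein blood into K2EDTA at 0.0833, 0.25, 0.5, 1, 2, 4, 6, 8 and 24 h. Blood diluted 1:1 in water, liquid–liquid extraction with nifedipine internal standard, LC-MS/MS.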

[5] = AUC(0 to t) in ABT-treated NMRI mouse infected with Trypanosoma brucei brucei STIB795 at 30 mg/kg, ip measured up to 6 hrs on day 1 by LC-MS/MS analysis; format: ADME, organism-based; parameters: route intraperitoneal, dose 30 mg/kg/day, time <=6; conditions: in vivo
How it was run: (§3)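 Female NMRI mice infected ip with 10^4 bloodstream T. b. brucei STIB795 in TDB glucose. Dosing began day 3 after infection with parasitemia confirmed (n=3): oral ABT 50 mg/kg 1 h before ip 30 mg/kg (0.2 mL; 4% DMSO, 20% Captisol). Blood taken at 0.5, 2, 4, 6 h on day 1, extracted with nifedipine internal standard, LC-MS/MS.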

[6] = AUC in ABT-treated NMRI mouse infected with Trypanosoma brucei brucei STIB795 at 30 mg/kg, ip measured up to 6 hrs on day 1 by LC-MS/MS analysis; format: ADME, organism-based; parameters: route intraperitoneal, dose 30 mg/kg/day, time <=6; conditions: in vivo; how it was run: as §3
[7] = AUC(0 to t) in ABT-treated NMRI mouse at 30 mg/kg, ip measured up to 6 hrs on day 1 by LC-MS/MS analysis; format: ADME, organism-based; parameters: route intraperitoneal, dose 30 mg/kg/day, time <=6; conditions: in vivo
How it was run: (§4)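 Uninfected female NMRI mice (n=3), oral 1-aminobenzotriazole 50 mg/kg/day 1 h before each ip dose of 30 mg/kg/day (0.2 mL; vehicle 4% DMSO, 20% Captisol). Blood sampled at 0.5, 2, 4 and 6 h on day 1. Samples processed by liquid–liquid extraction with nifedipine internal standard, then LC-MS/MS.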

[8] = Apparent permeability across basolateral to apical side in human Caco2 cells assessed as drug recovery after 2 hrs; format: ADME, cell-based; conditions: caco-2, 2 h
[9] = Tmax in ABT-treated NMRI mouse at 30 mg/kg, ip measured up to 6 hrs on day 1 by LC-MS/MS analysis; format: ADME, organism-based; conditions: in vivo, dose 30 mg/kg/day; how it was run: as §1
[10] = Apparent permeability across apical to basolateral side in human Caco2 cells after 2 hrs; format: ADME, cell-based; conditions: caco-2, 2 h
[11] = Cmax in ABT-treated NMRI mouse at 30 mg/kg, ip measured up to 6 hrs on day 1 by LC-MS/MS analysis; format: ADME, organism-based; parameters: route intraperitoneal, dose 30 mg/kg/day, time <=6; conditions: in vivo
How it was run: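 Female NMRI mice, uninfected (n=3), were given ABT 50 mg/kg/day 1 h before each ip dose of 30 mg/kg/day, in a vehicle of 4% DMSO and 20% Captisol, as a 0.2 mL injection. Blood was sampled at 0.5, 2, 4 and 6 h on day 1. Samples underwent liquid–liquid extraction with nifedipine as internal standard, followed by LC-MS/MS.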

[12] = Apparent permeability across basolateral to apical side in human Caco2 cells after 2 hrs; format: ADME, cell-based; conditions: caco-2, 2 h
[13] = AUC in NMRI mouse at 10 mg/kg, ip measured up to 6 hrs on day 1 by LC-MS/MS analysis; format: ADME, organism-based; parameters: route intraperitoneal, dose 10 mg/kg; conditions: in vivo; how it was run: as §2
[14] = Cmax in ABT-treated NMRI mouse infected with Trypanosoma brucei brucei STIB795 at 30 mg/kg, ip measured up to 6 hrs on day 1 by LC-MS/MS analysis; format: ADME, organism-based; parameters: route intraperitoneal, dose 30 mg/kg/day, time <=6; conditions: in vivo
How it was run: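 Female NMRI mice were infected ip with 10^4 bloodstream-form T. b. brucei STIB795. From day 3 they received ABT 50 mg/kg/day 1 h before ip dosing at 30 mg/kg/day (n=3), in a vehicle of 4% DMSO and 20% Captisol, for 5 days. Blood was sampled at 0.5, 2, 4 and 6 h on day 1. Quantitation was by LC-MS/MS after liquid–liquid extraction with nifedipine as internal standard.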

[15] = Apparent permeability across apical to basolateral side in human Caco2 cells assessed as drug recovery after 2 hrs; format: ADME, cell-based; conditions: caco-2, 2 h
[16] = AUC in ABT-treated NMRI mouse at 30 mg/kg, ip measured up to 6 hrs on day 1 by LC-MS/MS analysis; format: ADME, organism-based; parameters: route intraperitoneal, dose 30 mg/kg/day, time <=6; conditions: in vivo; how it was run: as §4
[17] = Cmax in NMRI mouse at 10 mg/kg, ip measured up to […]rs on day 1 by LC-MS/MS analysis; format: ADME, organism-based; parameters: route intraperitoneal, dose 10 mg/kg; conditions: in vivo
How it was run: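 Female NMRI mice, uninfected (n=3), received a single ip dose of 10 mg/kg at 10 mL/kg, in 1% DMSO/99% of 20% (w/v) SBEβ-CD in water. Tail-vein blood was collected into K2EDTA at 0.0833 to 24 h and diluted with an equal volume of water. Samples underwent liquid–liquid extraction with nifedipine as internal standard, followed by LC-MS/MS.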

Row | Compound | logD [1] | Tmax [2] [min] | Tmax [3] [min] | AUCt [4] [ng·h/mL] | AUCt [5] [ng·h/mL] | AUC [6] [ng·h/mL] | AUCt [7] [ng·h/mL] | Drug recovery [8] [%] | Tmax [9] [min] | Papp [10] | Cmax [11] [ng/mL] | Papp [12] | AUC [13] [ng·h/mL] | Cmax [14] [ng/mL] | Drug recovery [15] [%] | AUC [16] [ng·h/mL] | Cmax [17] [µM]
1 | FC(F)(F)CNc1nc(Nc2ccsc2)nc2[nH]cnc12 | 3.1 |  |  |  |  |  |  |  |  |  |  |  |  |  |  |  | 
2 | Cn1nccc1Nc1nc(NCC(F)(F)F)c2nc[nH]c2n1 | 1.9 | 15 | 30 | 5340 | 77666 | 83443 | 51799 | 102 | 30 | 5.8 10^-6 cm/s | 15767 | 44 10^-6 cm/s | 5350 | 17267 | 87 | 52521 | 11.8
